18 compounds from ChEMBL document CHEMBL1828566, “Synthesis of 4β-triazole-podophyllotoxin derivatives by azide-alkyne cycloaddition and biological evaluation as potential antitumor agents” (Eur J Med Chem, 2011) can be followed below.

By pIC50 is commonly meant −log10 of the IC50, conventionally taken in molar units. Read a high pIC50 as a small IC50.

Experiment [1] can be described thus: Cytotoxicity against human K562/A02 cells after 2 days by MTT assay. It is filed as functional, cell-based. The following applies: K562/A02, 48 h. In short, it runs like this:
(§1)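 Exponentially growing cells were seeded in 96-well plates, precultured 1 day, exposed to test compounds over a range of concentrations, then incubated 2 more days.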
(In general: Formazan colour is commonly taken as a measure of viable cells.)

Experiment [2] relates to HeLa. The experiment is described as follows: Cytotoxicity against human HeLa cells after 2 days by MTT assay. The format is functional, cell-based. The following applies: 48 h. In short, it runs like this:
as §1

Experiment [3] relates to K562. The experiment is described as follows: Cytotoxicity against human K562 cells after 2 days by MTT assay. The format is functional, cell-based. The following applies: K562, 48 h. In short, it runs like this:
as §1

Experiment [4] in a line: Selectivity index, ratio of IC50 for VP-16 to compound for human K562/A02 cells after 2 days by MTT assay. It is filed as functional.
The subject of experiment [5] is HeLa. The experiment is described as follows: Selectivity index, ratio of IC50 for VP-16 to compound for human HeLa cells after 2 days by MTT assay. The format is functional.
The test system of experiment [6] is K562. The experiment in a line: Selectivity index, ratio of IC50 for VP-16 to compound for human K562 cells after 2 days by MTT assay. It is filed as functional.

SMILES strings stand for the structures. pIC50: −log10 of the molar value. Counter-ions that a name gives are not always drawn.

`COC(=O)c1cn([C@@H]2c3cc4c(cc3[C@@H](c3cc(OC)c(OC)c(OC)c3)[C@H]3C(=O)OC[C@@H]32)OCO4)nn1`: the figures for the pIC50 (in experiment [1]; with HeLa [2]; with K562 [3]) were 5.68, 5.95 and 5.38, respectively.
As for `COc1cc([C@@H]2c3cc4c(cc3[C@@H](n3cc(C(=O)O)nn3)[C@H]3COC(=O)[C@H]23)OCO4)cc(OC)c1OC`, the negative-log IC50 (pIC50) in experiment [1] is 5.05; with HeLa [2] it was less than 5.00; in the experiment on K562 [3], 5.27.
In the case of `COc1cc([C@@H]2c3cc4c(cc3[C@@H](n3cc(CCC(=O)O)nn3)[C@H]3COC(=O)[C@H]23)OCO4)cc(OC)c1OC`, the pIC50 (in experiment [1]; with HeLa [2]; in the experiment with K562 [3]) was less than 5.00 in each case.
Turning to `COc1cc([C@@H]2c3cc4c(cc3[C@@H](n3cc(-c5cccnc5)nn3)[C@H]3COC(=O)[C@H]23)OCO4)cc(OC)c1OC`, the pIC50 in experiment [1] was less than 5.00; in the experiment on HeLa [2], 4.45; in the experiment with K562 [3], less than 5.00.
With `COc1cc([C@@H]2c3cc4c(cc3[C@@H](n3cc(CNc5ccc(C)cc5)nn3)[C@H]3COC(=O)[C@H]23)OCO4)cc(OC)c1OC`, the negative logarithm of the IC50 (pIC50) in experiment [1] is 6.28; in the experiment with HeLa [2] it was 6.07; in the experiment on K562 [3] it was 6.33.
Take `COc1cc([C@@H]2c3cc4c(cc3[C@@H](n3cc(C(=O)Nc5ccccc5Cl)nn3)[C@H]3COC(=O)[C@H]23)OCO4)cc(OC)c1OC`: the results for the pIC50 (in experiment [1]; in the experiment on HeLa [2]; in the experiment with K562 [3]) were 7.23, 7.09 and 7.28, respectively. The “Ratio IC50” value (in experiment [4]; in the experiment on HeLa [5]; in the experiment with K562 [6]) was greater than 40 each time.
Consider `COc1cc([C@@H]2c3cc4c(cc3[C@@H](n3cc(CN(C)C)nn3)[C@H]3COC(=O)[C@H]23)OCO4)cc(OC)c1OC`, for which the pIC50 (in experiment [1]; with HeLa [2]; with K562 [3]) was less than 5.00 each time.
In the case of `CCN(CC)C(=O)c1cn([C@@H]2c3cc4c(cc3[C@@H](c3cc(OC)c(OC)c(OC)c3)[C@H]3C(=O)OC[C@@H]32)OCO4)nn1`, the pIC50 (in experiment [1]; with HeLa [2]; with K562 [3]) was less than 5.00 each time.
For the compound `COC(=O)c1cnnn1[C@@H]1c2cc3c(cc2[C@@H](c2cc(OC)c(OC)c(OC)c2)[C@H]2C(=O)OC[C@@H]21)OCO3`, the pIC50 in experiment [1] was 6.22; with HeLa [2], 6.38; with K562 [3], 6.40.
In the case of `COc1cc([C@@H]2c3cc4c(cc3[C@@H](n3nncc3-c3cccnc3)[C@H]3COC(=O)[C@H]23)OCO4)cc(OC)c1OC`, the pIC50 was 5.91 in experiment [1], 5.84 in the experiment on HeLa [2] and 6.41 in the experiment with K562 [3].
`COc1cc([C@@H]2c3cc4c(cc3[C@@H](n3cc(C(=O)Nc5ccc(C)cc5)nn3)[C@H]3COC(=O)[C@H]23)OCO4)cc(OC)c1OC`: the pIC50 (in experiment [1]; with HeLa [2]; in the experiment with K562 [3]) was less than 4.00 throughout.
Turning to `COc1cc([C@@H]2c3cc4c(cc3[C@@H](n3nncc3C(=O)Nc3ccc(C)cc3)[C@H]3COC(=O)[C@H]23)OCO4)cc(OC)c1OC`, the pIC50 is 4.70 in experiment [1], less than 5.00 with HeLa [2] and 5.29 in the experiment on K562 [3].
Consider `CCOC(=O)c1cn([C@@H]2c3cc4c(cc3[C@@H](c3cc(OC)c(OC)c(OC)c3)[C@H]3C(=O)OC[C@@H]32)OCO4)nn1`, for which the values for the pIC50 (in experiment [1]; with HeLa [2]; with K562 [3]) were 5.66, 5.45 and 5.37, respectively.
As for `CCOC(=O)c1cnnn1[C@@H]1c2cc3c(cc2[C@@H](c2cc(OC)c(OC)c(OC)c2)[C@H]2C(=O)OC[C@@H]21)OCO3`, the pIC50 in experiment [1] is 6.16; in the experiment with HeLa [2] it was 6.04; with K562 [3], 6.07.
On to `COc1cc([C@@H]2c3cc4c(cc3[C@@H](n3cc(CNc5ccccc5)nn3)[C@H]3COC(=O)[C@H]23)OCO4)cc(OC)c1OC`, for which the pIC50 was 5.22 in experiment [1], 5.63 in the experiment with HeLa [2] and 5.24 in the experiment with K562 [3].
The corresponding values for `COc1cccc2c1C(=O)c1c(O)c3c(c(O)c1C2=O)C[C@@](O)(C(=O)CO)C[C@@H]3O[C@H]1C[C@H](N)[C@H](O)[C@H](C)O1` [DOXORUBICIN HYDROCHLORIDE] are 4.72, 6.37 and 6.44.
As to `COc1cc([C@@H]2c3cc4c(cc3[C@@H](O[C@@H]3O[C@@H]5CO[C@@H](C)O[C@H]5[C@H](O)[C@H]3O)[C@H]3COC(=O)[C@H]23)OCO4)cc(OC)c1O` [ETOPOSIDE], the negative-log IC50 (pIC50) in experiment [1] is 3.82; in the experiment on HeLa [2], 5.20; with K562 [3], 5.68.
Take `COc1cc([C@@H]2c3cc4c(cc3[C@H](O)[C@H]3COC(=O)[C@H]23)OCO4)cc(OC)c1OC` [PODOFILOX]: the pIC50 is 6.77 in experiment [1], 7.00 in the experiment with HeLa [2] and 7.52 in the experiment with K562 [3].
